Data set [1] is described as follows: melting temperature; fluorescence melt of hairpins on a sequencing array, two-state fit, raised by 9.35 °C to match UV melts. The note with it: sodium 0.088 M. An outline of the steps:
(§1)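 Melting temperature and folding enthalpy were derived from bootstrapped two-state fits. The fitted temperatures were raised by 9.35 °C to agree with UV melts, and four replicates were combined by inverse variance. The underlying data were Cy3 fluorescence images of library hairpins, with annealed Cy3 and quencher oligos, on a sequenced MiSeq flow cell in 50 mM Na-HEPES pH 8.0, 25 mM NaCl, taken in 2.5 °C steps up to 60 °C, normalised to pre-quench Cy3 and to control constructs.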

A short description of data set [2]: folding enthalpy; higher = less favourable; fluorescence melt of hairpins on a sequencing array, two-state fit. The note with it: sodium 0.088 M. An outline of the steps: as §1

GGGGAGCCGAAAGGCCCC (((..(((....)))))): in data set [1], the Tm is 61.9 °C. In data set [2], the folding enthalpy was -13.2 kcal/mol.

As to GGGGAGGGAAACCCCCCC ((((.((....)).)))), in data set [1], the Tm turned out to be 54.5 °C. In addition, the folding enthalpy in data set [2] is -34.1 kcal/mol.

For GGGGATCGAAAGATGCCC (((.(((....))).))), the Tm in data set [1] turned out to be 59.4 °C. Also, the folding enthalpy in data set [2] is -48.8 kcal/mol.

For GGGGATGAAAATCCCC ((((((....)))))), in data set [1], the Tm amounted to 66.2 °C. For the same sequence, the folding enthalpy in data set [2] is -33.7 kcal/mol.

For GGGGATGCGAAAGCACCC (((..(((....)))))), the Tm in data set [1] was found to be 56.2 °C. Also, the folding enthalpy in data set [2] was -17.2 kcal/mol.

Consider GGGGATGGAAACGTCCTC (.(((.(....).))).), for which, in data set [1], the Tm is 36.1 °C. For the same sequence, the folding enthalpy in data set [2] is -27 kcal/mol.

In the case of GGGGCAGCGAAAGCTCCC (((..(((....)))))), the Tm in data set [1] amounted to 56 °C. Also, in data set [2], the folding enthalpy is -16.7 kcal/mol.

In the case of GGGGCCGAAAGGCCACCC ((((((....)))..))), the Tm in data set [1] stood at 60 °C. Moreover, the folding enthalpy in data set [2] was -10.1 kcal/mol.

GGGGCCGAAAGGCCTCCC ((((((....)))..))): in data set [1], the Tm was 54.8 °C. The folding enthalpy in data set [2] is -9.22 kcal/mol.

Turning to GGGGCCGAAAGGCTACCC ((((((....)))..))), in data set [1], the Tm is 53.2 °C. In data set [2], the folding enthalpy is -14.8 kcal/mol.

Consider GGGGCGGGAAACCGCCTC (.(((((....))))).), for which, in data set [1], the Tm was determined as 60.5 °C. In data set [2], the folding enthalpy was -12 kcal/mol.

Take GGGGCTCGAAAGAGTCCC (((.(((....))).))): in data set [1], the Tm stood at 67.7 °C. The folding enthalpy in data set [2] was -42.8 kcal/mol.

Consider GGGGGATCGAAAGATCCC (((..(((....)))))), for which the Tm in data set [1] was 59.9 °C. Also, the folding enthalpy in data set [2] was -8.42 kcal/mol.

As to GGGGGCGGAAACACCCCC (((((.(....).))))), in data set [1], the Tm turned out to be 56.9 °C. For the same sequence, the folding enthalpy in data set [2] was -39.3 kcal/mol.

Regarding GGGGGGGGAAACCTCCCC ((((.((....)).)))), the Tm in data set [1] was found to be 59.9 °C. The folding enthalpy in data set [2] is -34 kcal/mol.

For the sequence GGGGGTCGAAAGACTCCC (((.(((....))).))), the Tm in data set [1] is 63.4 °C. In addition, in data set [2], the folding enthalpy is -43.5 kcal/mol.

Consider GGGGGTTCGAAAGAACCC (((..(((....)))))), for which the Tm in data set [1] stood at 58.9 °C. The folding enthalpy in data set [2] was -7.33 kcal/mol.

GGGGTAACGAAAGTTCCC (((..(((....)))))): the Tm in data set [1] was determined as 49.9 °C. Besides, the folding enthalpy in data set [2] is -23.8 kcal/mol.

Consider GGGGTAGGAAACTGCCCC ((((.((....)).)))), for which, in data set [1], the Tm amounted to 57.2 °C. The folding enthalpy in data set [2] is -47.3 kcal/mol.

In the case of GGGGTAGGAAACTGTCCC (((..((....))..))), in data set [1], the Tm came to 36.2 °C. The folding enthalpy in data set [2] was -25.5 kcal/mol.

With GGGGTATCGAAAGATCCC (((..(((....)))))), in data set [1], the Tm was determined as 50.4 °C. For the same sequence, the folding enthalpy in data set [2] was -22.4 kcal/mol.

With GGGGTCGAAAGACAACCC ((((((....)))..))), the Tm in data set [1] was found to be 48.8 °C. For the same sequence, the folding enthalpy in data set [2] was -21.2 kcal/mol.

On to GGGGTCGAAAGACCGCCC ((((((....)))..))), for which the Tm in data set [1] was 52.7 °C. Further, the folding enthalpy in data set [2] was -11.3 kcal/mol.

For the sequence GGGGTCGAAAGACGTCCC ((((((....)))..))), the Tm in data set [1] is 42.4 °C. Moreover, the folding enthalpy in data set [2] was -18.5 kcal/mol.

With GGGGTCGAAAGACTACCC ((((((....)))..))), in data set [1], the Tm amounted to 45.2 °C. For the same sequence, the folding enthalpy in data set [2] was -18 kcal/mol.

Take GGGGTCGGAAACAACCCC (((((.(....).))))): in data set [1], the Tm was found to be 48.3 °C. In data set [2], the folding enthalpy is -31.7 kcal/mol.

As to GGGGTCGGAAACGGCTCC ((.(.((....)).).)), the Tm in data set [1] turned out to be 49.6 °C. In addition, the folding enthalpy in data set [2] is -42.8 kcal/mol.

Take GGGGTCTCGAAAGAGCCC (((..(((....)))))): the Tm in data set [1] was 58.9 °C. Moreover, the folding enthalpy in data set [2] is -28.6 kcal/mol.

GGGGTGGGAAACCGTCCC (((..((....))..))): the Tm in data set [1] came to 45.2 °C. Moreover, the folding enthalpy in data set [2] was -18.5 kcal/mol.

With GGGGTTCGAAAGAATCCC (((.(((....))).))), the Tm in data set [1] was 58.6 °C. The folding enthalpy in data set [2] is -43.8 kcal/mol.

GGGGTTGCGAAAGCACCC (((..(((....)))))): the Tm in data set [1] was determined as 59.5 °C. In data set [2], the folding enthalpy was -19 kcal/mol.

For GGGGTTGGAAACAACTCC ((.((((....)))).)), the Tm in data set [1] was 51.3 °C. Besides, in data set [2], the folding enthalpy was -37.5 kcal/mol.

As for GGGGTTGGAAACAGCTCC ((.(.((....)).).)), the Tm in data set [1] turned out to be 37 °C. The folding enthalpy in data set [2] was -24.6 kcal/mol.

Take GGGGTTGGAAACAGTCCC (((..((....))..))): in data set [1], the Tm amounted to 36 °C. In addition, the folding enthalpy in data set [2] is -24.5 kcal/mol.

As for GGGGTTGGAAACGACCCC (((((.(....).))))), in data set [1], the Tm is 57.8 °C. Further, in data set [2], the folding enthalpy was -49.1 kcal/mol.

GGGTAACGAAAGTTGCCC (((.(((....))).))): the Tm in data set [1] was 59.6 °C. In data set [2], the folding enthalpy is -49.4 kcal/mol.

Consider GGGTAAGCGAAAGCTCCC (((..(((....)))))), for which the Tm in data set [1] amounted to 47.8 °C. In addition, the folding enthalpy in data set [2] was -20.6 kcal/mol.

Source of the values: the array DNA melting data of Ke et al. (doi:10.1101/2024.01.08.574731).
